According to publication PMC5322940 (Cell, 2016):

Target: CB1 protein (Homo sapiens, UniProt P21554, D324T/DEL307-313/E273K/E323T/H320Y/I317L/I319V/INS325[…]/K326D/Q314A/Q328R/R331I/R340E/S316A/T210A/T283V/T321G/T330A/V329G)
Assay: Affinity mass spectrometry analysis of AM6538
Assay type: binding
Conditions: CB1 protein co-purified with AM6538
How it was run: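 CB1–flavodoxin fusion expressed in HEK293F and purified in DDM/CHS. Membranes took up 20 µM test compound (3 h, 4 °C), then iodoacetamide; wash and elution buffers also carried test compound. Co-purified complex was desalted on G-25 to strip free ligand. About 1 µg was ultrafiltered (30 kDa cutoff, 13,000 g, 10 min, 4 °C) in 150 mM ammonium acetate, 0.02% DDM, 0.004% CHS; retained complex collected.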

Compound: Cc1c(C(=O)NN2CCCCC2)nn(-c2ccc(Cl)cc2Cl)c1-c1ccc(C#CCCO[N+](=O)[O-])cc1 [AM6538, 4-(4-(1-(2,4-dichlorophenyl)-4-methyl-3-(piperidin-1-ylcarbamoyl)-1H-pyrazol-5-yl)phenyl)but-3-yn-1-yl nitrate]
- Covalent modification of CB1 cysteine residues: no evidence of covalent modification
